From ChEMBL document CHEMBL3120144, “Design, synthesis and molecular modeling of aloe-emodin derivatives as potent xanthine oxidase inhibitors” (Eur J Med Chem, 2014) come the findings set out here.

The target of data set [1] is T1, Xanthine dehydrogenase/oxidase (Bos taurus, UniProt P80457). Kind of data set: Inhibition of bovine xanthine oxidase using xanthine as substrate measured for 6 mins at 50 uM at 25 degC by spectrophotometry. The conditions noted are these: cattle, 0.1 h. The essentials: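 Xanthine substrate, 25 °C, in 50 mM K₂HPO₄ buffer at pH 7.8. Xanthine was added as an 84.8 μg/mL solution in the same buffer; this is the added solution's concentration, not the final one. Test compounds were dissolved in DMSO and added at various concentrations.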

Data set [2] deals with T1, Xanthine dehydrogenase/oxidase. The data set can be described thus: Inhibition of bovine xanthine oxidase using xanthine as substrate measured for 6 mins at 25 degC by spectrophotometry.
The target is the same in data set [3]. Kind of data set: Mixed-type inhibition of bovine xanthine oxidase using xanthine as substrate at 1.4 to 5.6 uM by Lineweaver-Burk plot. The conditions noted are these: cattle.

T1 sequence (P80457 whole entry): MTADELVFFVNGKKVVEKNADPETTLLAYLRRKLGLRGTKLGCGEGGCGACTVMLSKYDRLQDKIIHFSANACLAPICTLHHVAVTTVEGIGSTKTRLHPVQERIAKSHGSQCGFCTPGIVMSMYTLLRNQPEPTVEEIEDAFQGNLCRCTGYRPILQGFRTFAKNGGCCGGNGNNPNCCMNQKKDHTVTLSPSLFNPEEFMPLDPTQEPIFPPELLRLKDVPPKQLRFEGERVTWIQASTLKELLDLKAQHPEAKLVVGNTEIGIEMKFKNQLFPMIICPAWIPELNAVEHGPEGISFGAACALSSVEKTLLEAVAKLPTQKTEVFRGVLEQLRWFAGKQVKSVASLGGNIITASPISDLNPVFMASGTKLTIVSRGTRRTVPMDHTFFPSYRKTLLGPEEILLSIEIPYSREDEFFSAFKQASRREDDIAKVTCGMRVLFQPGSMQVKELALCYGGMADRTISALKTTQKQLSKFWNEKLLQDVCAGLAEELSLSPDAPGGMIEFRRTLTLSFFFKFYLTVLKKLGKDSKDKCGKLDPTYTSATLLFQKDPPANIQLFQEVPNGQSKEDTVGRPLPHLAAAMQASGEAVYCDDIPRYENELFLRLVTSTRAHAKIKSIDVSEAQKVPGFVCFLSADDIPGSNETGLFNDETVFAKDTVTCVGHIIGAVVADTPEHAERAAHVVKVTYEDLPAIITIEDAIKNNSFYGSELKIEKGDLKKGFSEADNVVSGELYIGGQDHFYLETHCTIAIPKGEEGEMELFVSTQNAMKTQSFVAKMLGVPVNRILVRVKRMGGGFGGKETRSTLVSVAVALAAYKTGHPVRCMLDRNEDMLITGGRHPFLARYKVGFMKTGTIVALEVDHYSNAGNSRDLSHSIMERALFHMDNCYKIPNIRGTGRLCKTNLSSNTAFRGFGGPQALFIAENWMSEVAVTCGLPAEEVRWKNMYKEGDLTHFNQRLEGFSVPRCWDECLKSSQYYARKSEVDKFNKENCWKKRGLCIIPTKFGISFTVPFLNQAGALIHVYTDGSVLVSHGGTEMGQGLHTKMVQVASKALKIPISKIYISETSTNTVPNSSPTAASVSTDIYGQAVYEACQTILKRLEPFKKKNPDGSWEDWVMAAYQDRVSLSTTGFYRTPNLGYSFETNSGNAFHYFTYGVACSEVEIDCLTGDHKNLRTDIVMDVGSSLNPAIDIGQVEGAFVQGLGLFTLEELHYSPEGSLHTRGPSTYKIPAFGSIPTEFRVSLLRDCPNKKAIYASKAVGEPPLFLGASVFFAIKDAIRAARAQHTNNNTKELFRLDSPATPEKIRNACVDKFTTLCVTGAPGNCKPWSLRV

The term inhibition denotes the relative decrease from the control value, in per cent. The low end stands for little suppression, the high end for strong suppression. As a reminder, the IC50 is the concentration needed to halve the response being measured. `CC(=O)OC[C@H]1OC(OC(C)=O)[C@H](/N=C/c2cc(O)c3c(c2)C(=O)c2cccc(O)c2C3=O)[C@H](OC(C)=O)[C@@H]1OC(C)=O` (stereo not given in full): in data set [1], 50 µM produced 93.4% inhibition. In data set [2], it took 8.43 µM to reach half-maximal inhibition (IC50).

In data set [1], `COc1cccc2c1C(=O)c1c(OC)cc(/C=N/N)cc1C2=O` had an inhibition at 50 µM below 10%.

The compound `O=C1c2cccc(O)c2C(=O)c2c(O)cc(/C=N/c3ccccc3)cc21` gave an inhibition at 50 µM in data set [1] of 94.5%. In data set [2], the IC50 amounted to 3.87 µM.

In turn, `COc1cccc2c1C(=O)c1c(OC)cc(CO)cc1C2=O` had an inhibition at 50 µM in data set [1] of 9.77%.

Regarding `COc1cccc2c1C(=O)c1c(OC)cc(C[N+](C)(C)C)cc1C2=O`, in data set [1], the inhibition at 50 µM was below 10%.

In data set [1], `COc1cccc2c1C(=O)c1c(OC)cc(/C=N/O)cc1C2=O` had an inhibition at 50 µM below 10%.

Turning to `COc1cccc2c1C(=O)c1c(OC)cc(CCl)cc1C2=O`, testing at 50 µM in data set [1] gave an inhibition of 14.3%.

`C[N+](C)(Cc1cc(O)c2c(c1)C(=O)c1cccc(O)c1C2=O)c1ccccc1` had an inhibition at 50 µM in data set [1] below 10%.

For `O=Cc1cc(O)c2c(c1)C(=O)c1cccc(O)c1C2=O`, the inhibition at 50 µM in data set [1] turned out to be 93.3%. 2.79 µM corresponded to half-maximal inhibition in data set [2] (IC50). The “inhibition (INH)” value in data set [2] (cattle, 0.1 h) is reported as “Dose-dependent effect”; in data set [3] it was “Active”.

For `O=C1c2cccc(O)c2C(=O)c2c(O)cc(CO)cc21` [ALOE-EMODIN], in data set [1], the inhibition at 50 µM was determined as 22.5%.

For `O=C1c2cccc(O)c2C(=O)c2c(O)cc(C[n+]3ccccc3)cc21`, in data set [1], the inhibition at 50 µM is below 10%.

Turning to `COc1cccc2c1C(=O)c1c(OC)cc(C=O)cc1C2=O`, at 50 µM the inhibition in data set [1] was 36.5%.

For `O=C(O)c1cc(O)c2c(c1)C(=O)c1cccc(O)c1C2=O` [RHEIN], in data set [1], the inhibition at 50 µM stood at 3.63%.

In data set [1], `O=C1c2cccc(O)c2C(=O)c2c(O)cc(CCl)cc21` yielded an inhibition at 50 µM of 18.4%.

In data set [1], `COc1cccc2c1C(=O)c1c(OC)cc(C[N+](C)(C)c3ccccc3)cc1C2=O` displayed an inhibition at 50 µM below 10%.

As to `CC(=O)OC[C@H]1OC(OC(C)=O)[C@H](NC(=O)c2cc(O)c3c(c2)C(=O)c2cccc(O)c2C3=O)[C@H](OC(C)=O)[C@@H]1OC(C)=O` (stereo not given in full), at 50 µM the inhibition in data set [1] was 7.2%.

`C[N+](C)(C)Cc1cc(O)c2c(c1)C(=O)c1cccc(O)c1C2=O`: the inhibition at 50 µM in data set [1] is 68.8%. The same compound registered a concentration for half-maximal inhibition (IC50) in data set [2] of 18.7 µM.

In data set [1], `COc1cccc2c1C(=O)c1c(OC)cc(/C=N/c3ccccc3)cc1C2=O` returned an inhibition at 50 µM of 17.5%.

`COc1cccc2c1C(=O)c1c(OC)cc(C[n+]3ccccc3)cc1C2=O`: in data set [1], the inhibition at 50 µM is below 10%.
